A3A deaminase – human APOBEC3A DNA deaminase inhibition; recombinant A3A, FAM/TAMRA ssDNA deamination fluorescence; inhibition, % at 20 µM; 330,000 compounds, 0.41% hits;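 active = at least 40% inhibition at 20 µM here, with at most 30% in a related deaminase screen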;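 also: plate controls were A3A with DMSO for no effect and wells lacking A3A enzyme for full effect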
Target sequence (P31941 whole entry, looked up): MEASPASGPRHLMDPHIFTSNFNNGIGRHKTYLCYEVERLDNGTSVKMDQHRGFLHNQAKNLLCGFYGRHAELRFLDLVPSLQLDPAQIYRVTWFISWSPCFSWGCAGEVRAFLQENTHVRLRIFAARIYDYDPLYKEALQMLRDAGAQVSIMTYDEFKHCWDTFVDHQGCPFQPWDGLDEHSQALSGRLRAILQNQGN
JMJD2C inh – inhibitors of human GASC-1 (JMJD2C) demethylase; inhibition, % at 2.35 µM; Q9H3R0; AID 2099; GST-JMJD2C(1-420) H3K9me3 demethylation, DELFIA europium; 330,000 compounds, 0.069% hits;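 active = more than half of a compound's replicate wells show inhibition beyond 50%, single wells judged on their own value; inconclusive = some, but no more than half, of replicates pass 50% inhibition; inactive = no replicate passes 50% inhibition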;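 also: signal counts dimethyl H3K9 product captured on neutravidin plate; 0% = median of DMSO wells and 100% = 0.3 times that DMSO median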
Target sequence (Q9H3R0 1-420 limits assumed): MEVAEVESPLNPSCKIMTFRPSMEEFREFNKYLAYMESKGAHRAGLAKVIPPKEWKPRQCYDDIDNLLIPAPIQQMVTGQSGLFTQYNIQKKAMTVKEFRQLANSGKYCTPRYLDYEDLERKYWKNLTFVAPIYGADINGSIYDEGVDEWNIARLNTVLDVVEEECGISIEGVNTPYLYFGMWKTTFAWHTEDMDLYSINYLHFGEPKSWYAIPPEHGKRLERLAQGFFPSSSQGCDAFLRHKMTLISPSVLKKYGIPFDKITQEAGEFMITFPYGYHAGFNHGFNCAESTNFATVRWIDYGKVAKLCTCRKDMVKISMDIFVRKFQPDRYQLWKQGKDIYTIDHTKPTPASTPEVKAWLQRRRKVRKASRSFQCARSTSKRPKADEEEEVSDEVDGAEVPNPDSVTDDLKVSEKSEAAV
A3G deaminase – APOBEC3G (human) deaminase inhibition; Q9HC16; recombinant A3G, ssDNA deamination FAM/TAMRA fluorescence; inhibition, % at 20 µM; 330,000 compounds, 0.28% hits;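 active = inhibition of at least 40% at 20 µM, with no more than 30% in the related APOBEC3A deaminase screen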;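 also: plate controls were DMSO wells with A3G for no effect and wells lacking A3G enzyme for full effect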
UCH37 DUB inh – blocks the human deubiquitinase UCH37 | Q9Y5K5 | purified proteasome/UCH37, Ub-AMC cleavage fluorescence | inhibition, % (test concentration not listed) | 330,000 compounds, 0.33% hits;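 active = mean inhibition over replicate wells above about 20%, limit read from the data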;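 also: 0% = compound-free wells with enzyme and 100% = wells lacking proteasome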
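Signal – fluorescence, ex 355 nm, em 460 nm · System – Proteasome-bound UCH37 · Input – 0.15 nM proteasome as dispensed · Timing – 30 min preincubation with enzyme, 25 min cleavage at room temperature · Read-out basis – percent inhibition of cleavage signal versus uninhibited and no-proteasome wells · Medium – Tris-HCl pH 7.4 with ATP-MgCl2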
A3A conf – APOBEC3A (human) deaminase inhibition, confirmed; shares compounds with A3A deaminase; recombinant A3A, ssDNA deaminase UDG fluorescence assay; inhibition, % at 20 µM; 1,400 compounds, 63% hits; AID 493151;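 active = inhibition reaching a set limit, 80% of the first screen's cutoff, at 20 µM in any replicate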;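 also: plate controls were DMSO wells with A3A for no effect and wells lacking A3A enzyme for full effect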
UDG A3A counter – UDG inhibition in APOBEC3A counter-screen. UDG counterscreen, FAM/TAMRA uracil oligo fluorescence. AID 504714. shares compounds with A3A deaminase. inhibition, % at 20 µM. 1,000 tested, under 10 active; call rule not given here
* marks the source's active call; other numbers are inactive results; ? = inconclusive; nt = no result shown. This is a sample that favours compounds with a hit; in the whole collection about 0.97% have one here.

SMILES	A3A deaminase	JMJD2C inh	A3G deaminase	UCH37 DUB inh	A3A conf	UDG A3A counter
O=C(NN=Cc1ccoc1)c1ccccc1Br	nt	nt	nt	2	nt	nt
CC(=NNS(=O)(=O)c1ccccc1)c1ccc2c(c1)OCCO2	nt	nt	nt	2	nt	nt
O=C(CC1(O)C(=O)Nc2cc(Cl)cc(Cl)c21)c1ccccc1O (stereo not given)	65*	9	-1	0	-10	1
O=C(NN=Cc1cn(-c2cccs2)nc1-c1ccccc1)c1ccc(O)cc1	nt	nt	nt	-4	nt	nt
C[N+](C)(C)CCN(Cc1ccc(Cl)cc1)c1ccccn1	58*	-10	16	-4	68*	1
Cc1ccc(-c2csc3nc4ccc(C(=O)NCCO)cc4c(=O)n23)cc1	-3	-6	-11	-31	nt	nt
CCC1N=C(SC)NC(C)=C1C(=O)c1ccccc1 (stereo not given)	48*	-4	19	7	35*	-3
Cc1cc(C)c(CSc2ncnc3nc[nH]c23)c(C)c1	53*	-5	9	1	10	nt
Cc1ccc(S(=O)(=O)/C(C#N)=C/c2c(N3CCN(C)CC3)nc3ccccn3c2=O)cc1	-1	-18	13	0	nt	nt
O=[N+]([O-])c1cccc(C=NNC2=NS(=O)(=O)c3ccccc32)c1	nt	nt	nt	12	nt	nt
Cc1ccc(NC(=O)CN(C)CC(=O)Nc2ccc(F)c(Cl)c2)cc1	61*	0	16	-1	4	nt
COc1ccccc1NC(=O)c1ccc(COc2ccccc2OC)cc1	-4	-6	-7	-2	nt	nt
CCC(C)c1ccc(S(=O)(=O)N2CCN(CC(O)COCC3CCCO3)CC2)cc1 (stereo not given)	55*	nt	-9	4	-11	1
COc1ccc(N)c2c1C(=O)c1ccccc1C2=O	nt	-9	nt	6	nt	nt
N#C/C(=C\c1c(N2CCCCCC2)nc2ccccn2c1=O)C(=O)NC1CCS(=O)(=O)C1 (stereo not given)	44*	0	-9	2	-3	-2
Cc1nc(C)c(CC(=O)NN=Cc2ccc(O)cc2)c(=O)[nH]1	nt	nt	nt	1	nt	nt
CCCCCc1ccc(-c2cn(Cc3cccc(OC)c3)nn2)cc1	-1	-13	-3	4	nt	nt
COC(=O)c1cnn(-c2ccc(Cl)cc2)c1C=NNC(N)=S	nt	nt	nt	4	nt	nt
O=S(=O)(Nc1ncnc2sc3c(c12)CCC3)c1ccc2ccccc2c1	-14	-1	-4	-2	nt	nt
COc1ccc(C=NNC(=O)CC(=O)NCCc2ccccc2)cc1OC	nt	nt	nt	4	nt	nt
CC(=O)Nc1c2c3c(cccc3n(C)c1=O)C(=O)c1ccccc1-2	1	-11	-3	-3	nt	nt
O=C(NNC(=O)c1cccc(-n2cccc2)c1)c1ccc(F)cc1	42*	-1	18	0	28*	-1
Cc1cc(-c2n[nH]c(=S)n2N=Cc2ccc(Cl)c([N+](=O)[O-])c2)n[nH]1	nt	nt	nt	2	nt	nt
CN1CCC(N(C)S(=O)(=O)c2ccc(NC(=O)COc3ccc(F)cc3)cc2)CC1	64*	-4	13	0	58*	-2
O=C(COC(=O)c1ccc(F)c(S(=O)(=O)N2CCOCC2)c1)Nc1ccc2[nH]c(=O)[nH]c2c1	42*	-8	15	3	42*	-2
SMILES	A3A deaminase	JMJD2C inh	A3G deaminase	UCH37 DUB inh	A3A conf	UDG A3A counter
Cn1c(SCC(=O)Nc2ccc3c(c2)oc2ccccc23)nnc1-c1ccccc1	46*	3	18	1	60*	3
Cc1cccc(C)c1NC(=O)CN(C)C(=O)c1cc(S(=O)(=O)N2CCOCC2)ccc1N1CCCC1	46*	-5	13	0	-1	nt
CC(OC(=O)c1cccc([N+](=O)[O-])c1)C(=O)NCc1ccc2c(c1)OCO2 (stereo not given)	49*	-1	-4	2	-6	-3
NCC(O)CN(c1ccccc1)c1ccccc1 (stereo not given)	-4	-33	-4	3	nt	nt
Oc1cccc(-c2nc3ccccc3s2)c1	-1	-2	-2	1	nt	nt
CC[N+](C)(CC)CCOC(=O)C(O)(c1ccccc1)C1CCCCC1 (stereo not given)	3	1	19	3	nt	nt
CSc1ccccc1NC(=O)CN(C)CC(=O)c1[nH]c(C)c(C(C)=O)c1C	68*	-5	19	4	50*	-1
CCCn1c(/C=C/c2cc[n+](C)cc2)nc2ccccc21	57*	26	19	-145	62*	nt
CC(=O)[C@]1(O)Cc2c(O)c3c(c(O)c2[C@@H](O[C@H]2C[C@H](N)[C@H](O)[C@H](C)O2)C1)C(=O)c1ccccc1C3=O	41*	40	20	6	46*	-2
CCOc1ncccc1C(=O)OCc1ccccc1	1	-9	-1	0	nt	nt
O=C1CCCC2=C1C(c1ccccc1)n1c(sc(=Cc3cccc(F)c3)c1=O)=N2 (stereo not given)	nt	nt	nt	-4	nt	nt
CN(C)C=Nc1nc(Sc2ccc(C(F)(F)F)cc2[N+](=O)[O-])n[nH]1	nt	nt	nt	6	nt	nt
CN(Cc1cccc(F)c1)C(=O)c1cc(S(=O)(=O)N2CCOCC2)ccc1N1CCCC1	1	nt	-3	1	nt	nt
CCOc1ncccc1C(=O)OCC(=O)N(CC)c1ccccc1	74*	4	-6	-2	-1	2
CCOC(=O)c1ccc2c(c1)n(CC)c(/C=C/N(C)c1ccccc1)[n+]2CC	57*	-7	17	24*	79*	3
COC(=O)c1cnn(-c2ccccc2)c1C=NNC(=S)Nc1ccc(Cl)cc1	nt	nt	nt	8	nt	nt
N#Cc1ccc(NC(=O)Cn2c3[n+](c4ccc(C(F)(F)F)cc42)CCCCC3)cc1	53	-6	49	0	nt	nt
CCn1c(N2CCN(CC(=O)c3c(C)n(C)c4ccccc34)CC2)nc2c1c(=O)[nH]c(=O)n2C	49*	6	11	2	20	nt
O=c1cc(CCl)nc2sc3ccccc3n12	63*	-7	26	0	34*	-3
C[N+]1(CC(O)COCC2COc3ccccc3O2)CCOCC1 (stereo not given)	86*	9	12	0	46*	nt
CC(=O)NCc1cccc(CNC(C)=O)n1	1	1	2	5	nt	nt
CCCc1n(CC)c2ccccc2[n+]1CC(O)COC1CCCCC1 (stereo not given)	89*	74	15	1	75*	2
COc1cc(OC)c2ccc(=O)oc2c1C(CC(=O)N1CCCC1)c1ccc2c(c1)OCO2 (stereo not given)	47*	-6	26	-6	29	nt
Cc1cccc(NC(=S)NN=C2CC(C)(C)Oc3ccc(O)cc32)c1	nt	nt	nt	-12	nt	nt
N/C(=N\N=Cc1ccnc2ccccc12)SC1CC(=O)N(c2ccc(Br)cc2)C1=O (stereo not given)	nt	nt	nt	0	nt	nt
COC(=O)c1ccccc1NC(=O)c1cc[n+](C)cc1	77*	-17	19	9	57*	-2
Cc1cccc(NC(=O)CSCC(=O)Nc2cc(Cl)ccc2N2CCN(C)CC2)c1	51*	11	7	4	26	nt
CCN(CC(=O)Nc1c(F)cccc1F)C(=O)CCNS(=O)(=O)c1ccc(C)c(C)c1	49*	25	-9	2	5	0
Cn1c(SCCC#N)nnc1-c1ccc(F)cc1	-1	8	-7	5	nt	nt

Screening data (PubChem)
